Measured values reported in ChEMBL document CHEMBL4513216, “Probing the Open Global Health Chemical Diversity Library for Multistage-Active Starting Points for Next-Generation Antimalarials” (ACS Infect Dis, 2020).

Test: Toxicity liver stage against HepG2, at 10uM
Assay type: cell-based
Parameters: test concentration 10 uM, cell line HepG2-A16-CD81EGFP
Details: human, HepG2-A16-CD81EGFP cells; read-out: INHIBITION
How it was run: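 Uninfected HepG2-A16-CD81EGFP cells, 3 × 10^3 per well, 1536-well, plated on prespotted compound at 10 μM final, parasite-free screening media added to match infected plates; puromycin 10 μM positive, DMSO 0.5% negative; run in parallel with 48 h PbLuc assay at 37 °C, 5% CO2; viability by CellTiter-Glo luminescence, normalized to controls.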
Compound `CC/N=c1\nc(NCC)nc2n1C(O)(Nc1cccc(Cl)c1Cl)CS2` (configuration not stated) has a cytotoxicity at 10 µM of 14.1%.
`O=C(c1cc(Br)ccc1-n1cnnn1)N1CCCC1` showed a cytotoxicity at 10 µM of -9.24%.
Compound `Cn1cnnc1SCc1cc2c(cc1Cl)OCO2` has a cytotoxicity at 10 µM of 7.03%.
`Cn1nc(C(=O)N2CCSCC2)cc1NC(=O)c1ccco1` showed a cytotoxicity at 10 µM of 1.11%.
In the case of `COc1ccc2nc(NC(=O)c3c(C(=O)O)cnn3C)sc2c1`, the cytotoxicity at 10 µM is reported as 7.19%.
`CC(C)(C)NC(=O)CNc1ncc(Br)cn1` showed a cytotoxicity at 10 µM of 2.96%.
With `CC(O)CN(Cc1cccc(C(N)=O)c1)c1ccccc1` (configuration not stated) the cytotoxicity at 10 µM was 10.1%.
With `CNS(=O)(=O)C1CCN(c2cc(C(C)C)nc(C(C)C)n2)C1` (configuration not stated) the cytotoxicity at 10 µM was -3.33%.
Work on `Cc1nn(C)c(C)c1C(=O)N1CCN(C(=O)CCC2CCCCC2)CC1` yielded a cytotoxicity at 10 µM of -5.47%.
In the case of `Cc1occc1C(=O)NCC(O)c1ccc(Cl)s1` (configuration not stated), the cytotoxicity at 10 µM is reported as -16.4%.
Work on `COc1ccc(Oc2ncccc2NC(=O)N2CCOCC2C)cc1` (configuration not stated) yielded a cytotoxicity at 10 µM of -2.43%.
`CC(NC(=O)N1CCc2ccccc2C1)c1nncn1C` (configuration not stated) showed a cytotoxicity at 10 µM of -6.98%.
Compound `CC(C)(C)NC(=O)Cn1nc(C2CC2)cc(C(F)(F)F)c1=O` has a cytotoxicity at 10 µM of -13.9%.
With `COCCN(CCC#N)S(=O)(=O)c1cc(F)cc(F)c1` the cytotoxicity at 10 µM was -3.32%.
For `CC(C)c1ncc(C(=O)N2CCOCC2CC(=O)c2ccco2)s1` (configuration not stated), the cytotoxicity at 10 µM was 5.08%.
Work on `Cc1cc(CNCc2c(C(C)C)nn(C)c2N2CCOCC2)no1` yielded a cytotoxicity at 10 µM of 16.5%.
With `CC(=O)N1Cc2ccccc2C[C@H]1C(=O)Nc1ccccn1` the cytotoxicity at 10 µM was -3.09%.
For `CN(Cc1nc(-c2cccnc2)no1)C(=O)c1cnc2n1CCCC2`, the cytotoxicity at 10 µM was 6.32%.
For `CCN(CC)CCNC(=O)C(C)OCC(F)(F)F` (configuration not stated), the cytotoxicity at 10 µM was 4.23%.
Work on `CCc1nc(C)ncc1C(=O)N1CC(=O)N(C)c2ccccc21` yielded a cytotoxicity at 10 µM of 6.62%.
For `CC(C)COC(C)C(=O)N1CCC(C)CC1` (configuration not stated), the cytotoxicity at 10 µM was 2.95%.
Work on `COc1ccc(-c2ccc(C(=O)NS(C)(=O)=O)c(F)c2)c(F)c1` yielded a cytotoxicity at 10 µM of 0.512%.
With `COc1ccc(-n2ccc(CNCc3ccc(OC)c(O)c3)n2)cc1` the cytotoxicity at 10 µM was 0.51%.
In the case of `CCC1CN(C)c2ccccc2CN1C(=O)c1c[nH]c(=O)cc1C` (configuration not stated), the cytotoxicity at 10 µM is reported as 16.1%.
`O=C(O)c1c(Cl)ncn1-c1ccccc1` showed a cytotoxicity at 10 µM of -2.34%.
For `COCc1cc(N(Cc2ccsc2)C2CC2)n2ncnc2n1`, the cytotoxicity at 10 µM was -3.75%.
In the case of `COc1cc(I)c(Cl)cc1C(=O)N(C)CC(C)(C)O`, the cytotoxicity at 10 µM is reported as 11.4%.
`CCOCCC(=O)N(C)c1ccc(F)c(Cl)c1` gave a cytotoxicity at 10 µM of 0.232%.
`N#CC1(NC(=O)c2ccc(-c3nc(C4CC4)n[nH]3)cc2)CCC1` gave a cytotoxicity at 10 µM of 0.614%.
`COC(=O)CN(Cc1ccccc1C)C(=O)C1CCC1` showed a cytotoxicity at 10 µM of -3.64%.
In the case of `CC(C)(C)c1cnc(CN2CCC(NC(=O)CC3CCCC3)CC2)o1`, the cytotoxicity at 10 µM is reported as -15.5%.
Compound `CN1CCOC(C(=O)N2CCCC(C)(C)CC2)C1` (configuration not stated) has a cytotoxicity at 10 µM of 6.67%.
Compound `CC(C)CN1C(=O)C2(CCCC2)NC1c1cn(C)c(=O)n(C)c1=O` (configuration not stated) has a cytotoxicity at 10 µM of 2.8%.
For `O=C(O)c1ccc(CCNC(=O)C2(c3ccccc3)CC2)cc1`, the cytotoxicity at 10 µM was 8.29%.
Compound `Cn1c(Nc2cn[nH]c2)c(C#N)c(=O)n(C)c1=O` has a cytotoxicity at 10 µM of 14.9%.
`Cc1cn(-c2ccccc2)nc1NS(=O)(=O)c1cc(C(=O)O)cs1` gave a cytotoxicity at 10 µM of -18.9%.
For `O=C([C@@H]1CCCO1)N1CCn2c(Cn3cccn3)cnc2C1`, the cytotoxicity at 10 µM was -70.1%.
Compound `Cc1ccoc1C(=O)N1CCn2cc(CN3CCCC3)nc2C1` has a cytotoxicity at 10 µM of -79.6%.
Work on `CCOC(=O)C1(CCOC)CCN(Cc2nccn2CC)CC1` yielded a cytotoxicity at 10 µM of 6.77%.
`C[C@@H]1CN(CCOc2ccc(F)cc2)CC[C@@]1(O)C1CCOCC1` showed a cytotoxicity at 10 µM of -7.19%.
In the case of `Cc1nc2ccccn2c1CN1C[C@@H](CN(C)CCO)[C@@H](CO)C1`, the cytotoxicity at 10 µM is reported as -11.4%.
With `Cc1ccc(C2(O)CCN(C(=O)CCn3c(C)cccc3=O)CC2)nc1` the cytotoxicity at 10 µM was -9.02%.
`COc1cccc(-c2cc(C(=O)NCCCn3cnnc3)[nH]n2)c1` showed a cytotoxicity at 10 µM of 3.45%.
Work on `CN1[C@H](CO)C[C@H](CNCc2ccc(CO)o2)[C@@H]1c1ccccc1F` yielded a cytotoxicity at 10 µM of -9.37%.
With `CCCS(=O)(=O)N1CCC2(CCC(=O)N(CCc3ccncc3)C2)CC1` the cytotoxicity at 10 µM was -11.7%.
Work on `COCCCN1CC2(CCN(Cc3ncc[nH]3)CC2)CC1=O` yielded a cytotoxicity at 10 µM of -2.89%.
In the case of `Cc1ccc2nc(CN3CCCCC3CCn3cccn3)cn2c1` (configuration not stated), the cytotoxicity at 10 µM is reported as 7.31%.
For `CC(=O)NCCC1CCCCN1S(=O)(=O)c1ccc2ccccc2c1` (configuration not stated), the cytotoxicity at 10 µM was -125%.
`NC(=O)COc1ccc(CN2CCC3(CC2)[C@H](O)C[C@@H]3O)cc1Cl` showed a cytotoxicity at 10 µM of 3.76%.
Work on `CCOC(=O)c1cccc(N2CCCC3(CCC(=O)N(C4CC4)C3)C2)n1` (configuration not stated) yielded a cytotoxicity at 10 µM of -1.38%.
Work on `CCCN1CCC(CC(=O)NCc2cc(O)ncn2)CC1` yielded a cytotoxicity at 10 µM of 14.7%.
With `Cc1ccccc1C(CC(=O)NCc1n[nH]c(N)n1)c1ccccc1` (configuration not stated) the cytotoxicity at 10 µM was 8.8%.
In the case of `CC(=O)c1ccc(-c2cnn(CC(=O)Nc3cc(C)nn3C)c2)nc1`, the cytotoxicity at 10 µM is reported as -6.93%.
Compound `COc1cccc(OC2CN(C(=O)Cn3nc4ccccc4n3)C2)c1` has a cytotoxicity at 10 µM of -6.98%.
`CC(C1CCN(Cc2cnn(C)c2C2CC2)CC1)N1CCN(C)CC1` (configuration not stated) showed a cytotoxicity at 10 µM of -11.9%.
For `C[C@@H]1CN(C(=O)CCc2nncn2C)CC[C@@]1(O)C1CCC1`, the cytotoxicity at 10 µM was -6.65%.
`COCc1ncc(CN2CC[C@@](C)(O)[C@@H](Cc3ccccc3)C2)cn1` gave a cytotoxicity at 10 µM of 12.1%.
For `O=C1CC[C@H]2CN(c3ncc(F)cn3)CC[C@H]2N1CCc1c[nH]cn1`, the cytotoxicity at 10 µM was 3.96%.
With `Nc1nc2c(c(N3CCCC(c4nnc5ccccn45)C3)n1)CCNC2` (configuration not stated) the cytotoxicity at 10 µM was -3.57%.
Work on `CC(C)CC(O)C1CCN(C(=O)c2ccc(C(F)(F)F)nc2O)CC1` (configuration not stated) yielded a cytotoxicity at 10 µM of 2.5%.
`OCc1csc(N2CCN(Cc3cccc(F)c3)CC2)n1` showed a cytotoxicity at 10 µM of -4.9%.
`Cc1nc2nc(C)c3c(=O)n(-c4ccn[nH]4)ccc3n2n1` showed a cytotoxicity at 10 µM of 0.87%.
Compound `COc1cccc2c1OCC(C(=O)NC1CCN(S(C)(=O)=O)CC1)C2` (configuration not stated) has a cytotoxicity at 10 µM of -10.7%.
For `CN(Cc1nnc(C2CC2)n1C)C1CCN(Cc2ccncc2)C1` (configuration not stated), the cytotoxicity at 10 µM was -10.3%.
`COc1cccc(COCC(=O)N2CCN(S(C)(=O)=O)CC2)c1` showed a cytotoxicity at 10 µM of -10.7%.
For `Cc1cc(NC(=O)NCC(C(C)C)N2CCOCC2)n(C)n1` (configuration not stated), the cytotoxicity at 10 µM was -17.2%.
Compound `O=C(CCCc1nnc(-c2ccccc2)o1)N1CCC1` has a cytotoxicity at 10 µM of -3.41%.
In the case of `Cn1cnnc1C1CCN(C(=O)CCCOc2ccccc2)CC1`, the cytotoxicity at 10 µM is reported as -7.62%.
`O=C1CCc2cc(-c3csc(CCN4CCOC4=O)n3)c(F)cc2N1` gave a cytotoxicity at 10 µM of 35.2%.
`CC(C)COCC(NC(=O)c1ccncc1)c1ccco1` (configuration not stated) gave a cytotoxicity at 10 µM of -9.53%.
`CC(NC(=O)CCOc1ccc(F)cc1)c1nnc2n1CCCCC2` (configuration not stated) showed a cytotoxicity at 10 µM of -8.71%.
`Cc1ccc(C(O)CNCc2c(C(C)C)nn(C)c2N(C)C)cc1` (configuration not stated) gave a cytotoxicity at 10 µM of -11.8%.
For `COc1cccc(C(=O)Nc2cc(CC(C)C)nn2C)c1`, the cytotoxicity at 10 µM was -9.42%.
`CCn1c(C(=O)N2CCN(C(=O)COC)CC2)cc2ccccc21` gave a cytotoxicity at 10 µM of -6.59%.
Compound `O=C(NCCCn1cncn1)N1CCCC(N2CCCC2)C1` (configuration not stated) has a cytotoxicity at 10 µM of -2.66%.
Compound `N#Cc1cnn(-c2ccc(C(=O)Nc3ccccn3)cc2)c1N` has a cytotoxicity at 10 µM of -9.03%.
`CC(C)n1c(=O)c2ccccc2n(CCCN(C)C)c1=O` showed a cytotoxicity at 10 µM of -13.2%.
In the case of `CCC(CN1CCCCC1)NC(=O)C1(c2cccc(F)c2)CC1` (configuration not stated), the cytotoxicity at 10 µM is reported as 0.689%.
With `COc1c(C)cc(CNCc2ccnc(N3CCOCC3)c2)cc1C` the cytotoxicity at 10 µM was 11.9%.
In the case of `COC[C@H]1CC[C@@H]2[C@@H](CCN2Cc2ccccn2)O1`, the cytotoxicity at 10 µM is reported as -72.6%.
`COCCN1CC[C@@H]2CN(Cc3nccn3C)C[C@@H]2C1` gave a cytotoxicity at 10 µM of -76.5%.
In the case of `CCOCC(=O)N1C[C@H]2CC[C@@H](C1)N(Cc1ccccn1)C2=O`, the cytotoxicity at 10 µM is reported as 10.9%.
